Results as given in ChEMBL document CHEMBL5150051, “Identification and Characterization of a Novel Indoleamine 2,3-Dioxygenase 1 Protein Degrader for Glioblastoma” (J Med Chem, 2022).
Calls of active or inactive are those of the source. The calls are words filed in the database; no cut-off is given here.

Key:
[1] = target: T1, Protein cereblon/Indoleamine 2,3-dioxygenase 1 (Homo sapiens, UniProt P14902+Q96SW2); experiment: Protac activity at IDO1/CRBN in IFNgamma-stimulated human GBM43 cells assessed as IDO1 degradation by measuring decrease in protein level measured at 10 uM for 16 to 96 hrs by Western blotting analysis; format: cell-based; settings: GBM43 cell, time 16-96 hrs
Target sequence in this assay (P14902 whole entry, looked up): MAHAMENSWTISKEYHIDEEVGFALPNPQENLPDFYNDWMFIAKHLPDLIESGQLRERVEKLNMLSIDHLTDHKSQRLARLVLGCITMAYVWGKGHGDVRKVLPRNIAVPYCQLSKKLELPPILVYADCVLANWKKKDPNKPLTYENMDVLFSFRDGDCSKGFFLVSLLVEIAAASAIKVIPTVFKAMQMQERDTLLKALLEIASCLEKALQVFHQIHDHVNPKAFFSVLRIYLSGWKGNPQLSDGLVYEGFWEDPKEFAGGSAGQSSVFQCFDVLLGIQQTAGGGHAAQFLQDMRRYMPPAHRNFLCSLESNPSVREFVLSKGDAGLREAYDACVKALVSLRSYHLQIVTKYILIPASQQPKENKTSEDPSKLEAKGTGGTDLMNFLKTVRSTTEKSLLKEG
Target sequence in this assay (Q96SW2 whole entry, looked up): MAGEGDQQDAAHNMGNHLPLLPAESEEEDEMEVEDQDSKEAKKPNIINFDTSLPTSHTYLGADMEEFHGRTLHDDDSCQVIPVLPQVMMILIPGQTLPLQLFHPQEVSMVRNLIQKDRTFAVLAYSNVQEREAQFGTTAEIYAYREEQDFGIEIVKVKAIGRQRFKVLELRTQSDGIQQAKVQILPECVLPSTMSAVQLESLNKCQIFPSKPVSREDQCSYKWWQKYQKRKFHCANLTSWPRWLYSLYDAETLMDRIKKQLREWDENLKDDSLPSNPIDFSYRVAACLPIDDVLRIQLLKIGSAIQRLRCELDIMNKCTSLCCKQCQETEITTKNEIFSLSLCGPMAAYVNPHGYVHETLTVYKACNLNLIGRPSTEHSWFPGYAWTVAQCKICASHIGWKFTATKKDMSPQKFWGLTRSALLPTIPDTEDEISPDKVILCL

[2] = Half life in C57BL/6 mouse brain at 25 mg/kg, ip; format: ADME, organism-based
Mus musculus = experiment: In vivo Protac activity at IDO1/CRBN in GL261 cells expressing mIDO1 cDNA mouse model assessed as decrease in IDO1 protein level in tumor measured at 25 mg/kg, ip
Ido1/Crbn (Mus musculus) = Ido1/Crbn (Mus musculus) (UniProt P28776+Q8C7D2); experiment: Protac activity at IDO1/CRBN in IFNgamma-stimulated mouse GL261 cells assessed as IDO1 degradation by measuring decrease in intracellular protein level measured after 24 hrs by Western blotting analysis; format: cell-based; settings: dose 1-10 µM, DDE = dose-dependent effect
[3] = target: T1, Protein cereblon/Indoleamine 2,3-dioxygenase 1; experiment: Protac activity at CRBN/IDO1-FLAG expressed in human U87 cells assessed as IDO1 degradation at 10 uM measured in presence of IDO1 inhibitor BGB-7204 by immunoprecipitated ubiquitination assay; format: cell-based
Target sequence in this assay (P14902 whole entry, looked up): as the sequence (P14902 whole entry, looked up) above
Target sequence in this assay (Q96SW2 whole entry, looked up): as the sequence (Q96SW2 whole entry, looked up) above

[4] = target: T1, Protein cereblon/Indoleamine 2,3-dioxygenase 1; experiment: Protac activity at IDO1/CRBN in IFNgamma-stimulated human U87 cells assessed as IDO1 degradation by measuring decrease in protein level measured at 10 uM continuous upto 72 hrs by Western blotting analysis; settings: U87 cell
Target sequence in this assay (P14902 whole entry, looked up): as the sequence (P14902 whole entry, looked up) above
Target sequence in this assay (Q96SW2 whole entry, looked up): as the sequence (Q96SW2 whole entry, looked up) above

[5] = Drug uptake in C57BL/6 mouse liver at 50 mg/kg, ip treated 5 days/week for 3 weeks by LC/MS/MS analysis; format: ADME, organism-based; settings: in vivo, 504 h
[6] = target: T1, Protein cereblon/Indoleamine 2,3-dioxygenase 1; experiment: Protac activity at CRBN/IDO1 non-enzyme mediated p65 phosphorylation in enzyme-null cDNA transfected in IFNgamma-stimulated human U87 cells measured at 0.1 to 10 uM after 24 hrs by Western blotting analysis; format: cell-based; settings: dose 0.1-10 µM
Target sequence in this assay (P14902 whole entry, looked up): as the sequence (P14902 whole entry, looked up) above
Target sequence in this assay (Q96SW2 whole entry, looked up): as the sequence (Q96SW2 whole entry, looked up) above

[7] = target: T1, Protein cereblon/Indoleamine 2,3-dioxygenase 1; experiment: Protac activity at CRBN/IDO1-HA expressed in human U87 cells assessed as IDO1 degradation in intracellular cytoplasmic compartment measured at 1 to 10 uM after 24 hrs by Western blotting analysis; format: subcellular; settings: Cytoplasm, dose 1-10 µM
Target sequence in this assay (P14902 whole entry, looked up): as the sequence (P14902 whole entry, looked up) above
Target sequence in this assay (Q96SW2 whole entry, looked up): as the sequence (Q96SW2 whole entry, looked up) above

[8] = Half life in C57BL/6 mouse plasma at 25 mg/kg, ip; format: ADME, organism-based
[9] = target: T1, Protein cereblon/Indoleamine 2,3-dioxygenase 1; experiment: Protac activity at CRBN/IDO1-HA expressed in human U87 cells assessed as IDO1 degradation in intracellular nuclear compartment measured at 1 to 10 uM after 24 hrs by Western blotting analysis; format: subcellular; settings: Nucleus, dose 1-10 µM
Target sequence in this assay (P14902 whole entry, looked up): as the sequence (P14902 whole entry, looked up) above
Target sequence in this assay (Q96SW2 whole entry, looked up): as the sequence (Q96SW2 whole entry, looked up) above

[10] = target: T1, Protein cereblon/Indoleamine 2,3-dioxygenase 1; experiment: Protac activity at IDO1/CRBN in IFNgamma-stimulated human U87 cells assessed as IDO1 degradation measured after 24 hrs by Western blotting analysis; format: cell-based
How it was run: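 U87 cells given human IFNγ 50 ng/mL for 24 h to induce IDO1, then PROTAC over a dose range starting at 0.01 μM and rising to 30 μM for 24 h. Western blot read-out. IDO1 band densitometry normalized to untreated samples and fitted to give DC50, the concentration giving 50% IDO1 degradation. n = 3 independent experiments, mean ± SEM.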
Target sequence in this assay (P14902 whole entry): as the sequence (P14902 whole entry, looked up) above
Target sequence in this assay (Q96SW2 whole entry): as the sequence (Q96SW2 whole entry, looked up) above

[11] = Toxicity in C57BL/6 mouse assessed as body weight change at 10 to 100 mg/kg, ip treated 5 days/week for 3 weeks; format: organism-based; settings: in vivo, 504 h, dose 10-100 mg/kg
How it was run: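 Male C57BL/6 mice dosed ip with vehicle or compound at 10, 25, 50 or 100 mg/kg, 5 days/week for 3 weeks. Body weight recorded every 2–3 days. n = 3 mice/dose, mean ± SEM.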

[12] = target: T1, Protein cereblon/Indoleamine 2,3-dioxygenase 1; experiment: Protac activity at CRBN/IDO1 in 50 ng/mL IFNgamma-stimulated human U87 cells assessed as IDO1 degradation by measuring decrease in protein level measured at 0.1 to 10 uM after 24 hrs by Western blotting analysis; settings: dose 0.1-10 µM
[13] = target: T1, Protein cereblon/Indoleamine 2,3-dioxygenase 1; experiment: Protac activity at CRBN/IDO1 in IFNgamma-stimulated human OVCAR-5 cells assessed as decrease in kynurenine level at 10 uM measured after 24 hrs by Ehrlich's test; format: cell-based
[14] = target: T1, Protein cereblon/Indoleamine 2,3-dioxygenase 1; experiment: Binding affinity to CRBN /IDO1 (unknown origin) assessed as ternary complex stability by measuring half-life by bio-layer interferometry assay; format: protein assay
How it was run: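 For the ternary complex, compound was preincubated with a 25-fold molar excess of CRBN, and binding of this binary complex to IDO1 was followed in real time.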

[15] = Drug uptake in C57BL/6 mouse intestine at 100 mg/kg, ip treated 5 days/week for 3 weeks by LC/MS/MS analysis; format: ADME, organism-based; settings: in vivo, 504 h
[16] = target: T1, Protein cereblon/Indoleamine 2,3-dioxygenase 1; experiment: Protac activity at CRBN/IDO1-HA expressed in human U87 cells assessed as IDO1 degradation measured at 1 to 10 uM after 24 hrs by Western blotting analysis; format: cell-based; settings: dose 1-10 µM
[17] = target: T1, Protein cereblon/Indoleamine 2,3-dioxygenase 1; experiment: Protac activity at IDO1/CRBN in IFNgamma-stimulated human KNS-42 cells assessed as IDO1 degradation measured after 24 hrs by Western blotting analysis; format: cell-based; settings: dose 0.1-10 µM, DDE = dose-dependent effect
[18] = target: T1, Protein cereblon/Indoleamine 2,3-dioxygenase 1; experiment: Protac activity at IDO1/CRBN in IFNgamma-stimulated human U87 cells assessed as IDO1 degradation at 10 uM measured after 24 hrs by Western blotting analysis relative to control; format: cell-based
How it was run: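 U87 GBM cells primed with human IFNγ 50 ng/mL for 24 h, then exposed to PROTAC at 10 μM for 24 h. Lysates run on western blot; IDO1 bands quantified by densitometry and expressed as percent of normalized IDO1 protein level.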

[19] = target: T1, Protein cereblon/Indoleamine 2,3-dioxygenase 1; experiment: Protac activity at CRBN/IDO1 in IFNgamma-stimulated human PC-3 cells assessed as decrease in kynurenine level at 10 uM measured after 24 hrs by Ehrlich's test; format: cell-based
[20] = target: T1, Protein cereblon/Indoleamine 2,3-dioxygenase 1; experiment: Protac activity at CRBN/IDO1-FLAG expressed in human U87 cells assessed as IDO1 degradation in intracellular nuclear compartment measured at 1 to 10 uM after 24 hrs by Western blotting analysis; format: subcellular; settings: Nucleus, dose 1-10 µM
[21] = target: T1, Protein cereblon/Indoleamine 2,3-dioxygenase 1; experiment: Protac activity at CRBN/IDO1 non-enzyme mediated NF-kappaB signal in IFNgamma-stimulated human MDA-MB-231 cells assessed as decrease in p65 phosphorylation at 0.1 to 10 uM measured after 24 hrs Western blotting assay; format: cell-based; settings: dose 0.1-10 µM
How it was run: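 IFNγ-stimulated cells were induced for 24 h, then treated at several concentrations for 24 h. Lysates were western blotted for IDO1, phospho-p65, total p65 and GAPDH.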

[22] = Drug uptake in C57BL/6 mouse serum at 10 to 100 mg/kg, ip treated 5 days/week for 3 weeks by LC/MS/MS analysis; format: ADME, organism-based; settings: in vivo, 504 h, dose 10-100 mg/kg
How it was run: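 Male C57BL/6 mice dosed ip at 10, 25, 50 or 100 mg/kg, 5 days/week for 3 weeks, alongside vehicle. After 3 weeks, serum and brain homogenate were analysed by mass spectrometry for drug level; mean ± SEM, n = 3 mice/dose.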

[23] = target: T1, Protein cereblon/Indoleamine 2,3-dioxygenase 1; experiment: Protac activity at CRBN/IDO1-FLAG expressed in human U87 cells assessed as IDO1 degradation in intracellular cytoplasmic compartment measured at 1 to 10 uM after 24 hrs by Western blotting analysis; format: subcellular; settings: Cytoplasm, dose 1-10 µM

Chain of Ido1/Crbn (Mus musculus) (P28776 whole entry, looked up): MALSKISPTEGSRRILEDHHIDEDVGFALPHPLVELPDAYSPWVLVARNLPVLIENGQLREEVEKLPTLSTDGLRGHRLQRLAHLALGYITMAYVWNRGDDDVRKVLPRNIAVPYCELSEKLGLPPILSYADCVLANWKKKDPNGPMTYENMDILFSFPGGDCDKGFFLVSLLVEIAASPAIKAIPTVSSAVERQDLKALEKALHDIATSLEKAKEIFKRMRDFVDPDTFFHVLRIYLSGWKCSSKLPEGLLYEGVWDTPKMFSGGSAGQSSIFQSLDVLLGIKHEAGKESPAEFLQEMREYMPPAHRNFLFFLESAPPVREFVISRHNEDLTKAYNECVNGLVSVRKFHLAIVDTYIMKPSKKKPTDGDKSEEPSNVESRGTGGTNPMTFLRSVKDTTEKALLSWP
Chain of Ido1/Crbn (Mus musculus) (Q8C7D2 whole entry, looked up): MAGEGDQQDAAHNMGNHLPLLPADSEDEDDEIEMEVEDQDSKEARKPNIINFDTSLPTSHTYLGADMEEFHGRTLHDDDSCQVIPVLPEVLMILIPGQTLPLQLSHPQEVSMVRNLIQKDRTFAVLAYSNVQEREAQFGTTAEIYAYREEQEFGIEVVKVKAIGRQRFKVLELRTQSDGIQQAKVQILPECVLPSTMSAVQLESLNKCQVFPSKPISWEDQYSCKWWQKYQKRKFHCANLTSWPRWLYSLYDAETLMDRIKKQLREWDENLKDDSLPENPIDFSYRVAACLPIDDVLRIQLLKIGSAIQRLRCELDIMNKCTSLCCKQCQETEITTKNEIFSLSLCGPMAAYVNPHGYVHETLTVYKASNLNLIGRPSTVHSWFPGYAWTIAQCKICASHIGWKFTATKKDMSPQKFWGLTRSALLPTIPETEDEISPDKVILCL

Compound: C[C@@H](C(=O)Nc1ccc(OC2CCN(C(=O)CCOCCOCCNc3cccc4c3C(=O)N(C3CCC(=O)NC3=O)C4=O)CC2)cc1)[C@H]1CC[C@@H](c2ccnc3ccc(F)cc32)CC1 (stereo not given in full)
- Activity [1]: Active
- half-life [2]: 8.3 h
- Activity (Mus musculus): Active
- Activity (Ido1/Crbn (Mus musculus)): Dde
- Activity [3]: Active
- Activity [4]: Active
- Drug uptake [5]: Active
- inhibition [6]: Active
- Activity [7]: Active
- half-life [8]: 2.5 h
- Activity [9]: Active
- EC50 [10]: 0.329 µM
- Activity [11]: Non-Toxic
- Activity [12]: Active
- inhibition [13]: Active
- T1/2 [14]: 7.7 min
- Drug uptake [15]: Active
- Activity [16]: Active
- Activity [17]: Dde
- Activity [18]: 94%
- inhibition [19]: Active
- Activity [20]: Active
- inhibition [21]: Active
- Drug uptake [22]: Active
- Activity [23]: Active
